# According to publication PMC7787347 (Journal of medicinal chemistry, 2018):
# “Also recorded” adds a separate entry of the source.
# What was measured:
# [1] = test system: SW480; details: read-out: MTs IC50 ± SD SW480; Wnt/β-catenin hyperactive, 72 h; cited from earlier work
# [2] = test system: HCT116; details: read-out: MTs IC50 ± SD HCT116; Wnt/β-catenin hyperactive, 72 h; cited from earlier work
# [3] = test system: MDA-MB-231; details: read-out: MTs IC50 ± SD MDA-MB-231; Wnt/β-catenin hyperactive, 72 h; cited from earlier work
# [4] = test system: A549; details: read-out: MTs IC50 ± SD normal Wnt A549, 72 h; cited from earlier work
# [5] = test system: MDA-MB-231 cells; details: cited from earlier work
# [6] = test system: β-catenin; details: in words; cited from earlier work
# [7] = test system: BCL9 HD2 domain; details: in words; cited from earlier work
# [8] = test system: Axin2, LEF1, cyclin D1 mRNA in SW480 cells; test: qPCR of Wnt target gene mRNA expression; type: cell-based, human; details: 24 h, in words
# [9] = test system: cyclin D1, c-myc, active β-catenin (ABC), total β-catenin in SW480 cells; test: Western blot of protein expression; type: cell-based; details: 24 h, in words
# [10] = target: T1, β-catenin/BCL9 PPI (Homo sapiens, UniProt P35222); test: AlphaScreen competitive inhibition assay, β-catenin/BCL9 PPI; type: binding; details: in words
# T1 sequence (P35222 1-781): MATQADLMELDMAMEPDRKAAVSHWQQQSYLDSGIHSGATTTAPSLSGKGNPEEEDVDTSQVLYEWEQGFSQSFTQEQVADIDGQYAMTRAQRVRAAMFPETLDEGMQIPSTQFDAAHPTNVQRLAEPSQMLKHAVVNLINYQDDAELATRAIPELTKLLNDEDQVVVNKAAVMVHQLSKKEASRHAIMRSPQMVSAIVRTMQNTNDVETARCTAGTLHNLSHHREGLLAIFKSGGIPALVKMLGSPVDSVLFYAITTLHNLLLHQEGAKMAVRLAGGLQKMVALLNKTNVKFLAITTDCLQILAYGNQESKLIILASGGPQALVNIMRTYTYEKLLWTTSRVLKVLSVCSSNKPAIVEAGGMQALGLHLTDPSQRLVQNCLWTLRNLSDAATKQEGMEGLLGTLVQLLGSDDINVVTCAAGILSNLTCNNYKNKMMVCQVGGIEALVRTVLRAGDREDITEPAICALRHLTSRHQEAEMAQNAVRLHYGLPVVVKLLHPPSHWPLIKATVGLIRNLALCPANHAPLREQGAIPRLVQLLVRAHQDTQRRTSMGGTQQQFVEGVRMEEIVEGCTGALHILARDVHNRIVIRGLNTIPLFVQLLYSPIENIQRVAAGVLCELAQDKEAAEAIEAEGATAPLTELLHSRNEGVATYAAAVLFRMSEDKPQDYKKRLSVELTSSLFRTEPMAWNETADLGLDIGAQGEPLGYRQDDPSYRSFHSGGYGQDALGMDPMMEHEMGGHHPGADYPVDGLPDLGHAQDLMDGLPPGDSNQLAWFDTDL
# [11] = target: T2, β-catenin/E-cadherin PPI (Homo sapiens, UniProt P35222); test: AlphaScreen selectivity assay, β-catenin/E-cadherin PPI; type: binding; details: for selectivity of BCL9/cadherin: ratio of Ki β-catenin/E-cadherin over Ki β-catenin/BCL9
# T2 sequence (P35222 1-781): T1 sequence (P35222 1-781)
# [12] = test system: SW480 cells; test: LDH release cytotoxicity assay; type: cell-based; details: 4 h incubation, in words
# Summary of the method: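 SW480 cells were seeded at 2 × 10^4 cells/well, held overnight at 37 °C, then exposed to various concentrations of test compound for 4 h. The culture supernatant was reacted with the commercial LDH kit reagents and read at 490 nm. Percent cytotoxicity was calculated from experimental, background and maximum LDH release. Run in triplicate.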
# [13] = test system: FOPFlash luciferase reporter (three mutant Tcf4 binding sites) in β-catenin activated HEK293 cells; test: FOPFlash luciferase reporter assay; type: cell-based; details: in words; for effect on FOPFlash luciferase reporter activity: β-catenin activated HEK293 cells
# [14] = test system: HCT116 cells; test: Cell-bound; type: in vitro ADME; details: 5 mL DMEM with 10% FBS
# [15] = test system: full-length β-catenin/full-length BCL9 PPI in HCT116 cell lysates; test: Co-IP in cell lysates; type: cell-based; details: 4 h incubation with HCT116 cell lysates, in words
# [16] = test system: β-catenin/BCL9 PPI in HCT116 cells; test: Co-IP in whole cells; type: cell-based; details: 24 h, in words
# [17] = target: BCL9 (Homo sapiens) (UniProt O00512); details: cited from earlier work
# BCL9 (Homo sapiens), sequence (O00512 whole entry): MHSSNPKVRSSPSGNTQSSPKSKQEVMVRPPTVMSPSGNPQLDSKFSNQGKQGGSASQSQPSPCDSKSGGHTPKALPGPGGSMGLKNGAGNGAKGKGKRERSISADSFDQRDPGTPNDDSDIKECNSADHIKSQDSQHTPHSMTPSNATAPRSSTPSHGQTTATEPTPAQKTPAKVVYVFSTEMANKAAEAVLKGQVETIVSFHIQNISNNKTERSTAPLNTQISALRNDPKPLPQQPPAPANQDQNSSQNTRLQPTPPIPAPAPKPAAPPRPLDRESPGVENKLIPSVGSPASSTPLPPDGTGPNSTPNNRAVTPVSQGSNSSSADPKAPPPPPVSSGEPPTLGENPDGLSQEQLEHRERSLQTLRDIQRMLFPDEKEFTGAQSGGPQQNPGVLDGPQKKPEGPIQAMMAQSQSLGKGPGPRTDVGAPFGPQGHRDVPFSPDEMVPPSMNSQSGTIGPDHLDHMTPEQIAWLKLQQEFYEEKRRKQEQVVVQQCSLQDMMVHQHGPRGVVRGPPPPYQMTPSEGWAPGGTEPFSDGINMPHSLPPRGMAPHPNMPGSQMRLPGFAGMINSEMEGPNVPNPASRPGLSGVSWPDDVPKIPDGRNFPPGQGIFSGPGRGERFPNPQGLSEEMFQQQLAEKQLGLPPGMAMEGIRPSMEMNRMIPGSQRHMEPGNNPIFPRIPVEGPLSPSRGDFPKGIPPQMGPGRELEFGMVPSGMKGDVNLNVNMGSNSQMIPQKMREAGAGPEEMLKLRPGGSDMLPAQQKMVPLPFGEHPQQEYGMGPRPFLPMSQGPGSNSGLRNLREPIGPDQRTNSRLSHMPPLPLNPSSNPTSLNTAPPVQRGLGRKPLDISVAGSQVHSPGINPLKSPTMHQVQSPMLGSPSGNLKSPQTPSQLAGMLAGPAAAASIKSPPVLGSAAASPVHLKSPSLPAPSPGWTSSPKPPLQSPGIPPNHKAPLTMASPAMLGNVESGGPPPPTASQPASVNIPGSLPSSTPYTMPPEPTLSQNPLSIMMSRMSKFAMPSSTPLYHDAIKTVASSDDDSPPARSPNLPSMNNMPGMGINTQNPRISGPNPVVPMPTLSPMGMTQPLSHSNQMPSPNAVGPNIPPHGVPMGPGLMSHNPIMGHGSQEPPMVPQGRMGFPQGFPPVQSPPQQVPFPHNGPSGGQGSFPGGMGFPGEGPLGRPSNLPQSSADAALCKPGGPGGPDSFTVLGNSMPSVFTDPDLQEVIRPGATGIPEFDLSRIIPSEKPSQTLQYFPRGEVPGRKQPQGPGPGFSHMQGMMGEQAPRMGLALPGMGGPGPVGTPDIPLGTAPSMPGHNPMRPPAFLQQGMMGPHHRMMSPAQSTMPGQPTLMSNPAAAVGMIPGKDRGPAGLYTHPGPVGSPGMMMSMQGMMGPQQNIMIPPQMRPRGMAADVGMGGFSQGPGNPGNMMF
Molecule,"mRNA expression of Wnt target genes Axin2, cyclin D1 and LEF1 [8]",mRNA expression of house-keeper gene HPRT [8],level of E-cadherin-bound β-catenin (total β-catenin) [9],level of the active form of β-catenin (ABC) [9],protein expression levels of cyclin D1 and c-myc [9],AlphaScreen biochemical inhibitory activity compared with 1 [10],Ki [11],selectivity of BCL9/cadherin [11],effect on FOPFlash luciferase reporter activity [13],further results
Cl.Cl.O=C(Nc1ccc(O[C@H]2CCNC2)c(-c2ccc(F)cc2)c1)c1ccc(O[C@H]2CCNC2)c(-c2ccc(F)c(F)c2)c1 [Compound 1],,,,,,,,,,"IC50 [1]: 3.5 ± 0.32 µM; IC50 [2]: 3.1 ± 0.83 µM; IC50 [3]: 2.3 ± 0.25 µM; IC50 [4]: 8.8 ± 0.62 µM; cell-bound concentration at 4 °C ([5]; 6 h incubation at 4 °C, 5 mL DMEM with 10% FBS): 1 nmol/million MDA-MB-231 cells; cell-bound concentration at 37 °C ([5]; 6 h incubation, 5 mL DMEM with 10% FBS, input concentration 2 μM): 6.7 nmol/million MDA-MB-231 cells; amount bound with the cell membrane by the nonspecific manner ([5]; MDA-MB-231 cells): 15%; binding with β-catenin in ITC [6]: bind with β-catenin; binding with BCL9 HD2 domain in ITC [7]: not the BCL9 HD2 domain"
"Cl.Cl.O=C(Nc1ccc(O[C@H]2CCNC2)c(-c2ccc(F)cc2)c1)c1ccc(O[C@H]2CCNC2)c(-c2ccc3ccsc3c2)c1 [Compound 3, 3-(Benzo[b]thiophen-6-yl)-N-(4′-fluoro-6-(((S)-pyrrolidin-3-yl)-oxy)-[1,1′-biphenyl]-3-yl)-4-(((S)-pyrrolidin-3-yl)oxy)benzamide Dihydrochloride]",dose-dependently inhibited,did not inhibit,no effect,inhibit the level of the active form of β-catenin (ABC),significantly decreased,,,,,
"Cl.Cl.O=C(Nc1ccc(O[C@H]2CCNC2)c(-c2cccc(-c3nn[nH]n3)c2)c1)c1ccc(O[C@H]2CCNC2)c(-c2ccc(F)c(F)c2)c1 [Compound 27, 3′,4′-Difluoro-6-((S)-pyrrolidin-3-yloxy)-N-(6-((S)-pyrrolidin-3-yloxy)-3′-(2H-tetrazol-5-yl)-[1,1′-biphenyl]-3-yl)-[1,1′-biphenyl]-3-carboxamide Dihydrochloride]",,,,,,comparable with that of 1,,,,
"Cl.Cl.O=C(Nc1ccc(O[C@@H]2CCNC2)c(-c2cccc(-c3nn[nH]n3)c2)c1)c1ccc(O[C@H]2CCNC2)c(-c2ccc(F)c(F)c2)c1 [Compound 29, 3′,4′-Difluoro-6-(((S)-pyrrolidin-3-yl)oxy)-N-(6-(((R)-pyrrolidin-3-yl)oxy)-3′-(2H-tetrazol-5-yl)-[1,1′-biphenyl]-3-yl)-[1,1′-biphenyl]-3-carboxamide Dihydrochloride]",dose-dependently inhibited,did not inhibit,no effect,inhibit the level of the active form of β-catenin (ABC),significantly decreased,,> 915 µM,>1900 fold,specific for the Wnt/β-catenin signaling pathway,"cytotoxicity in LDH release assay [12]: did not exhibit cytotoxicity; also recorded: did not show cytotoxicity; effect on FOPFlash luciferase reporter activity up to 200 μM ([13]; up to the concentration of 200 μM): no effect; cell-bound concentration at 4 °C ([14]; 6 h incubation at 4 °C): 5.1 nmol/million HCT116 cells; cell-bound concentration at 37 °C ([14]; 6 h incubation, input concentration 50 μM): 6.6 nmol/million HCT116 cells; disruption of full-length β-catenin/full-length BCL9 PPI [15]: dose-dependently disrupt; disruption of β-catenin/BCL9 PPI in cells [16]: inhibited the β-catenin/BCL9 PPI in a dose-dependent manner"
"Cl.Cl.O=C(Nc1ccc(O[C@@H]2CCNC2)c(-c2cccc(-c3nn[nH]n3)c2)c1)c1ccc(O[C@H]2CCNC2)c(-c2ccc3ccsc3c2)c1 [Compound 30, (R)-3-((5-(3-(Benzo[b]thiophen-6-yl)-4-(((S)-pyrrolidin-1-ium-3-yl)oxy)benzamido)-3′-(2H-tetrazol-5-yl)-[1,1′-biphenyl]-2-yl)oxy)-pyrrolidin-1-ium Chloride]",,,,,,comparable with that of 1,> 915 µM,>570 fold,specific for the Wnt/β-catenin signaling pathway,
β-catenin (from UniProt P35222),,,,,,,,,,Kd [17]: 0.47 µM
